Experimental findings from PMC7077758 (The Journal of organic chemistry, 2019) are described below.

This series is described as follows: Thiol reactivity assay. It is filed as physicochemical. The settings on record: room temperature, 1H NMR. In outline: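 Dehydroamino-acid peptide (typically 0.010–0.015 mmol) in DMSO-d6 with 1,3,5-trimethoxybenzene as internal standard, treated with 2 equiv cysteamine added from a freshly prepared 0.5 M stock in DMSO-d6. 1H NMR spectra were recorded over time, and loss of starting peptide was quantified from diagnostic signals against the internal standard. Peptides unreactive at room temperature were heated stepwise to 60, 80 and 100 °C.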

Where only a bound is given, the exact number is not on record here.

In the case of `C=C1CCOC1=O` [α-methylene-γ-butyrolactone], the “time to complete consumption of the electrophile by cysteamine” value is at most 5 min.
